This note sets out measurements from ChEMBL document CHEMBL1149043, “Antiplatelet constituents of formosan Rubia akane” (1994).

Structures are written as SMILES.

The test system of assay [1] is Platelet. Briefly: Antiplatelet activity against rabbit platelet assessed as inhibition of collagen-induced platelet aggregation treated 3 mins before collagen challenge by turbidimetric method. It counts as functional, cell-based. The following applies: Oryctolagus cuniculus.
In assay [2] the test system is Platelet. Nature of the assay: Inhibition of thrombin-induced platelet aggregation in rabbit platelet assessed as aggregation at 300 uM treated 3 mins before thrombin challenge by turbidimetric method. It counts as functional, Oryctolagus cuniculus. The method, boiled down:
(§1)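 Washed rabbit platelets (EDTA PRP, 4.5×10^8/ml, Tyrode's with 0.35% BSA) were preincubated 3 min at 37° with agent at 300 μM or 0.5% DMSO control. Percent aggregation was read turbidimetrically and reported as mean±SEM (n) with significance versus control.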

The subject of assay [3] is Platelet. Briefly: Inhibition of arachidonic acid-induced platelet aggregation in rabbit platelet assessed as aggregation at 300 uM treated 3 mins before arachidonic acid challenge by turbidimetric method. It counts as functional, Oryctolagus cuniculus. Details: scale not given: the % may be the effect or the level left. Summed up: as §1
Assay [4] deals with Platelet. Briefly: Inhibition of collagen-induced platelet aggregation in rabbit platelet assessed as aggregation at 300 uM treated 3 mins before collagen challenge by turbidimetric method. It counts as functional, Oryctolagus cuniculus. The method, boiled down:
as §1

For assay [5], the system named is Platelet. Briefly: Inhibition of platelet activating factor-induced platelet aggregation in rabbit platelet assessed as aggregation at 300 uM treated 3 mins before platelet activating factor challenge by turbidimetric method. It counts as functional, Oryctolagus cuniculus. Summed up:
as §1

Assay [6] has as its system Platelet. Briefly: Antiplatelet activity against rabbit platelet assessed as inhibition of arachidonic acid-induced platelet aggregation treated 3 mins before arachidonic acid challenge by turbidimetric method. The following applies: Oryctolagus cuniculus. It counts as functional, cell-based.
For assay [7], the system named is Platelet. Briefly: Inhibition of thrombin-induced platelet aggregation in rabbit platelet assessed as aggregation at 50 uM treated 3 mins before thrombin challenge by turbidimetric method. Type of assay: functional, Oryctolagus cuniculus. Details: scale not given: the % may be the effect or the level left. Summed up: (§2)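 Rabbit platelets, washed from EDTA PRP and suspended at 4.5×10^8/ml in Tyrode's/0.35% BSA, were preincubated 3 min at 37° with agent at 50 μM, with 0.5% DMSO as control. Turbidimetric percent aggregation is given as mean±SEM (n).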

Assay [8] deals with Platelet. Briefly: Inhibition of arachidonic acid-induced platelet aggregation in rabbit platelet assessed as aggregation at 50 uM treated 3 mins before arachidonic acid challenge by turbidimetric method. It counts as functional, Oryctolagus cuniculus. Details: scale not given: the % may be the effect or the level left. The method, boiled down: as §2
Assay [9] has as its system Platelet. Nature of the assay: Inhibition of collagen-induced platelet aggregation in rabbit platelet assessed as aggregation at 50 uM treated 3 mins before collagen challenge by turbidimetric method. Details: scale not given: the % may be the effect or the level left. It counts as functional, Oryctolagus cuniculus. The method, boiled down:
as §2

Assay [10] deals with Platelet. Nature of the assay: Inhibition of platelet activating factor-induced platelet aggregation in rabbit platelet assessed as aggregation at 50 uM treated 3 mins before platelet activating factor challenge by turbidimetric method. It counts as functional, Oryctolagus cuniculus. Details: scale not given: the % may be the effect or the level left. Summed up:
as §2

For the compound `O=C1c2ccccc2C(=O)c2c(O)cc(O[C@@H]3O[C@H](CO)[C@@H](O)[C@H](O)[C@H]3O)cc21`, the Activity entry in the assay on Platelet [1] was “Dose-dependent effect”; with Platelet [3] it was 71.9%. Moreover, the Percent platelet aggregation in the assay on Platelet [2] amounted to 85.2%. Besides, the Platelet aggregation in the assay with Platelet [4] turned out to be 0%; in the assay with Platelet [5], 65.5%.
Consider `Cc1c(O[C@@H]2O[C@H](CO)[C@@H](O)[C@H](O)[C@H]2O[C@@H]2O[C@H](C)[C@@H](O)[C@H](O)[C@@H]2O)cc2c(c1O)C(=O)c1ccc(O)cc1C2=O`, for which the Percent platelet aggregation in the assay on Platelet [2] was 87%. Also, the Activity in the assay with Platelet [3] amounted to 83.4%. Moreover, the results for the Platelet aggregation in the assay with Platelet [4] and in the assay with Platelet [5] were 84% and 89.4%, respectively.
For the compound `Cc1c(O)cc2c(c1O)C(=O)c1ccc(O)cc1C2=O`, the Activity result is “Dose-dependent effect” in the assay on Platelet [1] and 83% in the assay on Platelet [3]. Also, the Percent platelet aggregation in the assay on Platelet [2] came out at 85.5%. For the same compound, the Platelet aggregation in the assay on Platelet [4] is 8.2%; with Platelet [5], 77.8%.
For `COC(=O)c1c2c(c3ccccc3c1O)OC(C)(C)C=C2` [MOLLUGIN], the Percent platelet aggregation in the assay with Platelet [2] turned out to be 90.9%. Moreover, the Activity in the assay with Platelet [3] is 0%; in the assay with Platelet [6], “Dose-dependent effect”. In addition, the figures for the Platelet aggregation in the assay with Platelet [4] and in the assay on Platelet [5] were 34.1% and 62.5%, respectively.
Regarding `CC(=O)O[C@H]1[C@H](O)[C@@H](CO)O[C@@H](Oc2cc3c(c(O)c2C)C(=O)c2ccc(O)cc2C3=O)[C@@H]1O[C@@H]1O[C@H](C)[C@@H](O)[C@H](O)[C@@H]1O`, the Percent platelet aggregation with Platelet [2] amounted to 82.4%. For the same compound, in the assay with Platelet [3], the Activity is reported as 90.6%. Moreover, the Platelet aggregation is 82.4% with Platelet [4] and 81.5% in the assay on Platelet [5].
`CC(=O)Oc1ccccc1C(=O)O` [ASPIRIN]: the Activity came out at 91.9% in the assay with Platelet [7], 0% with Platelet [8], 85.4% in the assay with Platelet [9] and 90.5% with Platelet [10].
In the case of `Cc1ccc2c(c1O)C(=O)c1ccccc1C2=O`, in the assay with Platelet [2], the Percent platelet aggregation amounted to 88.7%. In addition, in the assay on Platelet [3], the Activity is given as 81.6%. The Platelet aggregation with Platelet [4] was found to be 85.7%; with Platelet [5], 82.3%.
As to `O=C1c2ccccc2C(=O)c2c(O)cc(O)cc21` [XANTHOPURPURIN], the Percent platelet aggregation with Platelet [2] is on record as 86.9%. Also, the Activity in the assay with Platelet [3] worked out at 85%. Also, the values for the Platelet aggregation in the assay on Platelet [4] and in the assay with Platelet [5] were 3.8% and 82.6%, respectively.
In the same order, the values of `COC(=O)c1c(CC=C(C)C)c(O[C@@H]2O[C@H](CO)[C@@H](O)[C@H](O)[C@H]2O)c2ccccc2c1O[C@@H]1O[C@H](CO)[C@@H](O)[C@H](O)[C@H]1O` are 91.3%, 86.9%, 81.2% and 90.3%.
In the same order, the values of `O=C1c2ccccc2C(=O)c2c1cc(O[C@@H]1O[C@H](CO[C@@H]3OC[C@@H](O)[C@H](O)[C@H]3O)[C@@H](O)[C@H](O)[C@H]1O)c(CO)c2O` [LUCIDIN PRIMEVOROSIDE] are 92.2%, 88.5%, 83.5% and 89.1%.
